From ChEMBL document CHEMBL1134208, “Controlled drug release: new water-soluble prodrugs of an HIV protease inhibitor” (Bioorg Med Chem Lett, 2001)
≈ marks a conversion by molar mass, not a printed value.

What was measured:
Type in all cases: ADME
[1] = Time required for 50% release of KNI-727 at 37 degree celsius
Outline: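 Prodrug added from a 0.5 mM DMSO stock to PBS (pH 7.4) and incubated at 37 °C. Aliquots taken at successive time points were injected directly onto HPLC with detection at 230 nm. Loss of prodrug and appearance of released parent were followed over time to give the half-life of release.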

[2] = Water solubility of prodrug was determined; settings: buffer
Outline: (§1)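 Prodrug solution was passed through a membrane filter, and the dissolved prodrug concentration was then quantified by HPLC. Solubility was set against that of the parent drug measured the same way.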

[3] = Water solubility of prodrug was determined relative to KNI-727; settings: buffer; outline: as §1

| Structure (SMILES) | T1/2 [1] | Solubility [2] | Solubility [3] | Relative solubility [3] |
| --- | --- | --- | --- | --- |
| Cc1cccc(C)c1OCC(=O)N[C@@H](Cc1ccccc1)[C@H](OC(=O)CCC(=O)NCCC(=O)O)C(=O)N1CSC(C)(C)[C@H]1C(=O)NC(C)(C)C | 16.8 h | – | – | – |
| Cc1cccc(C)c1OCC(=O)N[C@@H](Cc1ccccc1)[C@H](OC(=O)CCC(=O)NCc1ccccc1)C(=O)N1CSC(C)(C)[C@H]1C(=O)NC(C)(C)C.Cl | 8.8 h | < 0.0111 mg/mL | – | – |
| Cc1cccc(C)c1OCC(=O)N[C@@H](Cc1ccccc1)[C@H](OC(=O)CCC(=O)NCCN)C(=O)N1CSC(C)(C)[C@H]1C(=O)NC(C)(C)C.Cl | 0.35 h | 115.4 mg/mL | 10400 mg/mL | – |
| Cc1cccc(C)c1OCC(=O)N[C@@H](Cc1ccccc1)[C@H](OC(=O)CCC(=O)NCC(N)=O)C(=O)N1CSC(C)(C)[C@H]1C(=O)NC(C)(C)C | 0.333 h | 0.21 mg/mL (≈ 295 µM) | – | 18.9 |
| Cc1cccc(C)c1OCC(=O)N[C@@H](Cc1ccccc1)[C@H](OC(=O)CC(C)(C)C(=O)NCCN)C(=O)N1CSC(C)(C)[C@H]1C(=O)NC(C)(C)C.Cl | < 0.017 h | 136.7 mg/mL | 12300 mg/mL | – |
| Cc1cccc(C)c1OCC(=O)N[C@@H](Cc1ccccc1)[C@H](OC(=O)CCC(N)=O)C(=O)N1CSC(C)(C)[C@H]1C(=O)NC(C)(C)C | 16 h | 0.0895 mg/mL (≈ 137 µM) | – | 8.1 |
| Cc1cccc(C)c1OCC(=O)N[C@@H](Cc1ccccc1)[C@H](OC(=O)CCCC(=O)NCCN)C(=O)N1CSC(C)(C)[C@H]1C(=O)NC(C)(C)C.Cl | 28 h | 56.9 mg/mL | 5130 mg/mL | – |
| Cc1cccc(C)c1OCC(=O)N[C@@H](Cc1ccccc1)[C@H](OC(=O)CCC(=O)NCCN(C)C)C(=O)N1CSC(C)(C)[C@H]1C(=O)NC(C)(C)C.Cl | 0.183 h | 171.5 mg/mL | – | – |
| Cc1cccc(C)c1OCC(=O)N[C@@H](Cc1ccccc1)[C@H](OC(=O)CCC(=O)NCC(=O)O)C(=O)N1CSC(C)(C)[C@H]1C(=O)NC(C)(C)C | 18.7 h | 0.0735 mg/mL (≈ 103 µM) | – | 6.6 |
